In paper PMC7992179 (ACS Omega, 2021):
Values joined by “and” are separate entries in the source; they are usually repeats but may differ in a detail not shown here. Equal entries are not always repeated.

Key:
MCF-7 cell line = test: MTT cytotoxicity assay in MCF-7 cells; assay type: cell-based, human; settings: for IC50 ± SD: MCF-7, 1–30 μM; for IC50 ± SD / % inhibition/stimulation: 48 h, MTT; for % inhibition/stimulation: conc. 30 μM
Procedure, shortened: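 MCF-7 cells grown in Eagle's MEM with 10% FBS, 1% penicillin/streptomycin, 0.1 mM non-essential amino acids, 10 μg/mL insulin and 1 mM sodium pyruvate at 37 °C, 5% CO2. Trypsin/EDTA-harvested cells were seeded at 6 × 10^4 cells/mL and incubated overnight. Test compound (1–30 μM, or a fixed 30 μM screen against doxorubicin) was applied for 48 h. MTT 0.5 mg/mL for 4 h, DMSO, A570; % inhibition and IC50.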

[1] = test system: motor coordination on rotating rod; test: Neurotoxicity / minimal motor impairment, rotating rod; assay type: in vivo; settings: rod observed 5 min, mean ± SEM, 10 mice
Procedure, shortened: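 White albino mice of either sex, 8–10 weeks, 25–35 g, were trained on a rotating rod (2.5 cm diameter, 25 cm high). After i.p. dosing (10, 30 or 50 mg/kg), motor coordination was scored over 5 min at 30 min and 4 h. Neurotoxicity meant failure to stay on the rod for 1 min. 10 mice per group; mean ± SEM.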

PTZ-induced convulsions = PTZ-induced convulsions in mice; assay type: in vivo; settings: for average duration of seizure / latency time / seizure score / mortality: 5 mg/kg i.p., PTZ 70 mg/kg i.p., n = 10; for average duration of seizure / latency time / seizure score: mean ± SEM; for enhancement of latency time of PTZ-induced seizures compared with the standard LTG drug: vs LTG
Procedure, shortened: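 Overnight-fasted albino mice (n = 10 per group) received test compound at 5 mg/kg i.p., suspended in carboxymethylcellulose and sonicated. Controls were vehicle, PTZ alone and lamotrigine (dose-finding at 1–5 mg/kg). Clonic seizures were induced with PTZ 70 mg/kg i.p. Recorded: latency, convulsion duration, number of convulsions, protection, and a 0–6 seizure score (6 = death). Mean ± SEM; one-way ANOVA with Dunnett's test versus the PTZ group.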

Row | Molecule | inhibition at 30 µM (MCF-7 cell line; Homo sapiens, MCF7, 48 h, read-out: % inhibition/stimulation) | time on Rod ([1]; dose 10 mg/kg i.p.) | time on Rod ([1]; dose 30 mg/kg i.p.) | time on Rod ([1]; dose 50 mg/kg i.p.) | average duration of seizure (PTZ-induced convulsions) | latency time (PTZ-induced convulsions) | seizure score (PTZ-induced convulsions) | mortality (PTZ-induced convulsions) | IC50 ± SD (MCF-7 cell line) | % inhibition/stimulation (MCF-7 cell line) | protection against PTZ-induced convulsions (PTZ-induced convulsions; dose of 5 mg/kg) | enhancement of latency time of PTZ-induced seizures compared with the standard LTG drug (PTZ-induced convulsions; 5 mg/kg) | time on Rod ([1]; dose 50 mg/kg i.p., 50 mg/kg) | latency time (PTZ-induced convulsions; listed as LTG control) | decrease in the time duration of convulsions as compared to PTZ (negative control) (PTZ-induced convulsions; 5 mg/kg, vs PTZ negative control) | mice protected from clonic convulsions (PTZ-induced convulsions; LTG monotherapy 5 mg/kg) | highest nonprotective dose in the PTZ model (PTZ-induced convulsions; monotherapy, doses 1-5 mg/kg tested against clonic convulsions) | time on Rod ([1]; dose 10 mg/kg i.p., 10 mg/kg) | time on Rod ([1]; dose 30 mg/kg i.p., 30 mg/kg)
1 | COc1cccc2c1C(=O)c1c(O)c3c(c(O)c1C2=O)C[C@@](O)(C(=O)CO)C[C@@H]3O[C@H]1C[C@H](N)[C@H](O)[C@H](C)O1 [doxorubicin (DOX), doxorubicin, reference compound] | 101% | – | – | – | – | – | – | – | – | – | – | – | – | – | – | – | – | – | –
2 | Oc1ccccc1/C=N/c1nnc(-c2cccc(Cl)c2Cl)c(/N=C/c2ccccc2O)n1 [3b, 2,2′-{[6-(2,3-Dichlorophenyl)-1,2,4-triazine-3,5-diyl]bis[azanylylidene(E)methanylylidene]}diphenol] | – | 110.8 ± 98.6 s | 90.5 ± 82.3 s | 65.97 ± 54.9 s | – | – | – | – | – | – | – | – | – | – | – | – | – | – | –
3 | 2,2′-{[6-(2,3-Dichlorophenyl)-1,2,4-triazine-3,5-diyl]bis[azanylylidene(E)methanylylidene]}diphenol Dibutyl Tin Dichloride Coordinate Complex [7b] | – | 80.0 ± 27.6 s | 68.9 ± 25.7 s | 45.64 ± 19.3 s | 99 ± 7.1 s | 190.0 ± 70.1 s | 12.0 ± 1.5 counts | 0.0 counts | inactive | 0.00% | – | – | – | – | – | – | – | – | –
4 | (1E,2Z)-N-[6-(2,3-Dichlorophenyl)-5-{(E)-[(2E)-3-phenylprop-2-en-1-ylidene]amino}-1,2,4-triazin-3-yl]prop-2-en-1-imine Silver Nitrate Coordinate Complex [6a] | – | 141.7 ± 102.5 s | 120.0 ± 98.7 s | 75.8 ± 20.3 s | 105 ± 7.1 s | 180.0 ± 75.9 s | 11.0 ± 2.3 counts | 1 counts | inactive | 0.00% | 90% | – | – | – | – | – | – | – | –
5 | 2,2′-{[6-(2,3-Dichlorophenyl)-1,2,4-Triazine-3,5-Diyl]bis[azanylylidene(E)methanylylidene]}diphenol Zinc Chloride Coordinate Complex [4b] | – | 105.0 ± 98.5 s | 80.6 ± 78.6 s | 54.26 ± 42.3 s | 81.5 ± 2.1 s | 240.0 ± 10.3 s | 10.0 ± 6.5 counts | 0.0 counts | inactive | 0.00% | – | 13% | – | – | – | – | – | – | –
6 | 4-{[(3-{(E)-[(4-Hydroxy-3-methoxyphenyl)methylidene]amino}-6-(2,3-dichlorophenyl)-1,2,4-triazin-5-yl)imino]methyl}-2-methoxyphenol Dibutyl Tin Dichloride Coordinate Complex [7c] | – | 190.0 ± 74.6 s | 167.4 ± 89.8 s | – | 125 ± 15.3 s | 160.0 ± 49.0 s | 11.0 ± 1.6 counts | 0.0 counts | inactive | 0.00% | – | – | 140.5 ± 94.9 s and 140.5 ± 94.0 s | – | – | – | – | – | –
7 | COc1cc(C=Nc2nc(/N=C/c3ccc(O)c(OC)c3)nnc2-c2cccc(Cl)c2Cl)ccc1O [3c, 4-{[(3-{(E)-[(4-Hydroxy-3-methoxyphenyl)methylidene]amino}-6-(2,3-dichlorophenyl)-1,2,4-triazin-5-yl)imino]methyl}-2-methoxyphenol] | – | 140.7 ± 92.4 s | 126.4 ± 88.0 s | 100.0 ± 82.3 s | – | – | – | – | – | – | – | – | – | – | – | – | – | – | –
8 | 4-{[(3-{(E)-[(4-Hydroxy-3-methoxyphenyl)methylidene]amino}-6-(2,3-dichlorophenyl)-1,2,4-triazin-5-yl)imino]methyl}-2-methoxyphenol Copper Acetate Coordinate Complex [5c] | – | 121.7 ± 98.3 s | 90.0 ± 85.6 s | 75.64 ± 52.7 s | 115 ± 10.0 s | 230.0 ± 70.1 s | 10.0 ± 2.6 counts | 0.0 counts | inactive | 0.00% | – | 8% | – | – | – | – | – | – | –
9 | Nc1nnc(-c2cccc(Cl)c2Cl)c(N)n1 [LTG, 3,5-diamino-6-(2,3-dichlorophenyl)-1,2,4-triazine, reference compound] | – | 290.0 ± 16.7 s | 245.8 ± 15.4 s | 200.7 ± 13.7 s | 90 ± 3.5 s | ~212 s | 11.0 ± 2.3 counts | 0.0 counts | – | – | – | – | – | 211.7 ± 98.1 s | 42% | 6% | 5 mg/kg | – | –
10 | (1E,2Z)-N-[6-(2,3-Dichlorophenyl)-5-{(E)-[(2E)-3-phenylprop-2-en-1-ylidene]amino}-1,2,4-triazin-3-yl]prop-2-en-1-imine Zinc Chloride Coordinate Complex [4a] | – | 66.7 ± 15.1 s | 45.4 ± 10.3 s | 30.6 ± 4.2 s | 86.5 ± 5.0 s | 145.0 ± 23.4 s | 15.0 ± 4.9 counts | 0.0 counts | inactive | 0.00% | – | – | – | – | – | – | – | – | –
11 | C1CCc2nnnn2CC1 [PTZ, pentylenetetrazole, reference compound] | – | – | – | – | – | – | – | – | – | – | – | – | 7.7 ± 2.4 s | – | – | – | – | 16.67 ± 8.165 s | 10.46 ± 1.654 s
12 | (1E,2Z)-N-[6-(2,3-Dichlorophenyl)-5-{(E)-[(2E)-3-phenylprop-2-en-1-ylidene]amino}-1,2,4-triazin-3-yl]prop-2-en-1-imine Dibutyl Tin Dichloride Coordinate Complex of L1 [7a] | – | 155.0 ± 97.5 s | 130.6 ± 92.4 s | 100.4 ± 87.7 s | 110 ± 14.1 s | 220.0 ± 72.7 s | 12.0 ± 1.2 counts | 0.0 counts | inactive | 0.00% | – | 4% | – | – | – | – | – | – | –
13 | 4-{[(3-{(E)-[(4-Hydroxy-3-methoxyphenyl)methylidene]amino}-6-(2,3-dichlorophenyl)-1,2,4-triazin-5-yl)imino]methyl}-2-methoxyphenol Zinc Chloride Coordinate Complex [4c] | – | 80.0 ± 75.3 s | 50.6 ± 42.5 s | 30.65 ± 25.7 s | 81.5 ± 1.5 s | 250.0 ± 10.3 s | 14.0 ± 3.7 counts | 0.0 counts | inactive | 0.00% | – | 18% | – | – | – | – | – | – | –
